Publication PMC9157583 (Alzheimer's & Dementia : Translational Research & Clinical …, 2022)
Where “and” joins values, the source holds several entries; their conditions need not be identical. Identical values can stand only once. Like-named read-outs stand apart in the source and are kept apart here.

Assays:
alpha‐synuclein = assay: Total alpha‐synuclein ELISA in CSF and plasma; assay type: in vivo, human; details: bosutinib 100 mg compared to placebo, 12 weeks
Procedure, shortened: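 Total alpha-synuclein in CSF and plasma was measured by solid-phase sandwich ELISA per the kit protocol, and the CSF/plasma ratio was calculated from the two levels. Samples were taken at baseline and week 12 from DLB participants given oral test compound 100 mg daily or placebo. Changes were compared within groups by one-tailed paired Wilcoxon test and between groups by one-tailed Welch t-test.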

[1] = tested on: Aβ40, Aβ42, total tau, p‐tau 181; assay: Aβ40, Aβ42, total tau, and p‐tau 181 ELISA in CSF and plasma; assay type: in vivo, human; details: CSF or plasma, bosutinib vs placebo
Procedure, shortened: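 Plasma (10 mL blood) and lumbar-puncture CSF (~15 mL) were taken at baseline and at week 12 from DLB participants randomized 1:1 to oral test compound 100 mg daily or placebo. Sampling was 1–4 h post-dose, ~2 h after the last levodopa dose. Aβ40, Aβ42, total tau and p-tau181 were measured by Milliplex ELISA, with CSF and plasma run in parallel using the same reagents.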

[2] = open label study, 12 months; cited from earlier work
[3] = Pharmacokinetics: bosutinib concentration in plasma of DLB participants; assay type: in vivo, human; details: for Tmax / AUC / Cmax: human; for AUC: AUC0‐4, plasma
[4] = tested on: individuals with dementia with Lewy bodies; assay type: in vivo, human; details: bosutinib 100 mg once daily, 12 weeks
[5] = for AUC / Cmax / Tmax: human, in vivo, po; for AUC: AUC0‐4, CSF
[6] = tested on: individuals with dementia with Lewy bodies; assay: Exploratory clinical assessments; assay type: in vivo, human; details: change 12 week‐ baseline, bosutinib 100 mg vs. placebo; interval in brackets
alpha‐synuclein oligomer = assay: Oligomeric alpha‐synuclein ELISA in CSF and plasma; assay type: in vivo, human; details: CSF or plasma, bosutinib vs placebo
Procedure, shortened: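 Oligomeric alpha-synuclein in CSF and plasma was quantified with a commercial quantitative ELISA kit per the manufacturer's protocol. Samples were drawn at baseline and week 12 from DLB participants on oral test compound 100 mg daily or matching placebo, 1–4 h after dosing and ~2 h after the last levodopa dose.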

Abl/SRC = details: cited from earlier work
[7] = tested on: dopamine metabolites DOPAC and HVA; assay: Quantification of dopamine metabolites DOPAC and HVA; assay type: in vivo, human; details: bosutinib 100 mg compared to placebo, 12 weeks
Procedure, shortened: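 CSF DOPAC and HVA were derivatized with benzoyl chloride and quantified by UHPLC-MS/MS. CSF was obtained by lumbar puncture at baseline and week 12, 1–4 h after oral test compound 100 mg daily or placebo and ~2 h after the last levodopa dose. Values were given as mean ± SD, with one-sided tests at 5% type I error and 90% CI.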

[8] = cited from earlier work
Src = Src (Homo sapiens, UniProt P12931); assay: Phospho‐Src; assay type: in vivo; details: bosutinib 100 mg compared to placebo, 12 weeks
Src, sequence (P12931 whole entry): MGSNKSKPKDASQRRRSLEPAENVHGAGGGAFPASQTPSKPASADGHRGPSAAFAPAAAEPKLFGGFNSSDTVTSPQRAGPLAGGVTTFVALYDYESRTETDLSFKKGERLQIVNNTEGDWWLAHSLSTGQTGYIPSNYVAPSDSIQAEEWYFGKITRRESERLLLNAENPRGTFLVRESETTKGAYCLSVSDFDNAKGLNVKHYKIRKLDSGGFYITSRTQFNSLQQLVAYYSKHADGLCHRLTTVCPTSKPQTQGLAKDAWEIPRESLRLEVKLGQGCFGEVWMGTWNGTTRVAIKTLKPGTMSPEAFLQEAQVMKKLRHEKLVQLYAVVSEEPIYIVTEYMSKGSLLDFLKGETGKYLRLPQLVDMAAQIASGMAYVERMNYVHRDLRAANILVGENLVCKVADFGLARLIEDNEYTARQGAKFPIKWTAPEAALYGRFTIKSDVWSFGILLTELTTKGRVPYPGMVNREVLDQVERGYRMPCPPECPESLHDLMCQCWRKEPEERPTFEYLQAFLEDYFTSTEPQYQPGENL
Procedure, shortened: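 Phospho-Src was assayed with a PathScan sandwich ELISA. CSF or plasma was added to wells coated with rabbit polyclonal antibody that captures Src phosphorylated at Tyr416. Samples came from DLB participants at baseline and after 12 weeks of oral test compound 100 mg daily or placebo. Within-group changes used a one-tailed paired Wilcoxon test; between-group changes used a one-tailed Welch-corrected unpaired t-test.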

[9] = 100 mg, 12 weeks vs single dose
[10] = CSF, 100 mg, 12 weeks vs single dose
[11] = 100 mg, CSF, multiple oral doses 100 mg once daily, 12 weeks
[12] = 100 mg, CSF, single oral dose 100 mg
[13] = 200 mg, CSF, single oral dose 200 mg
[14] = plasma, single oral dose 500 mg, normal individuals, n = 6

COc1cc(Nc2c(C#N)cnc3cc(OCCCN4CCN(C)CC4)c(OC)cc23)c(Cl)cc1Cl [Bosutinib, Bosutinib monohydrate]
CSF alpha‐synuclein level (alpha‐synuclein; CSF, Figure 2I): significantly reduced | CSF:plasma of alpha‐synuclein (alpha‐synuclein; Figure 2K): reduced | Aβ40 [1]: no differences | Aβ42 [1]: no differences | Total tau [1]: no differences | p‐tau181 [1]: no differences | Repeatable Battery for the Assessment of Neuropsychological Status (RBANS) [2]: less decline | Increase of plasma exposure (AUC0‐4), multiple doses compared to a single dose [3, 9]: ~3 fold | Increase of plasma level (Cmax), multiple doses compared to a single dose [3, 9]: more than 2 fold | Tmax ([3]; oral, Tmax in the current study, between 0 and 4 hours, current study): 3 to 4 h | AUC ([3]; po, 100 mg, multiple oral doses 100 mg once daily, 12 weeks): 73.1 ng·h/mL and 0.138 µM·h | AUC ([3]; po, 100 mg, single oral dose 100 mg): 25 ng·h/mL and 0.0479 µM·h | Cmax ([3]; po, 100 mg, multiple oral doses 100 mg once daily, 12 weeks, n = 13): 29.9 ng/mL and 56.4 nM | Cmax ([3]; po, 100 mg, single oral dose 100 mg, n = 9): 13.5 ng/mL and 25.5 nM | Tmax ([3]; po, 100 mg, Tmax, multiple oral doses 100 mg once daily, 12 weeks): 4 h | Tmax ([3]; po, 100 mg, Tmax, single oral dose 100 mg, sampling 0 to 4 hours): 3 h | AUC ([3]; po, 200 mg, single oral dose 200 mg): 36.9 ng·h/mL and 0.0696 µM·h | Cmax ([3]; po, 200 mg, single oral dose 200 mg, n = 9): 19.6 ng/mL and 37 nM | Prolongation of QTc intervals [4]: no prolongation of QTc intervals | Serious adverse events (SAEs) [4]: no serious adverse events | Total dropped out ([4]; DLB, N = 13, number (%)): 0 (0%) | Adverse event: Dizziness, number of events (%) ([4]; N = 13): 1 (7.7%) | Adverse event: Falls, number of events (%) ([4]; N = 13): 3 (23.1%) | Adverse event: Flu, number of events (%) ([4]; N = 13): 0 (0%) | Adverse event: Impaction, number of events (%) ([4]; N = 13): 0 (0%) | Adverse event: Liver transaminases, number of events (%) ([4]; N = 13): 1 (7.7%) | Adverse event: Pain, number of events (%) ([4]; N = 13): 3 (23.1%) | Adverse event: Post‐lumbar puncture headache, number of events (%) ([4]; N = 13): 1 (7.7%) | Adverse event: Upper respiratory infection, number of events (%) ([4]; N = 13): 0 (0%) | Adverse event: Urinary incontinence, number of events (%) ([4]; N = 13): 1 (7.7%) | Adverse event: Urinary tract infection, number of events (%) ([4]; N = 13): 1 (7.7%) | Total number of adverse events (AEs) ([4]; N = 13, 9 in placebo, P = 0.68): 11 | Increase of CSF exposure (AUC0‐4), multiple doses compared to a single dose [5, 10]: 10 fold | Increase of CSF level (Cmax), multiple doses compared to a single dose [5, 10]: 9 fold | AUC ([5]; 100 mg, multiple oral doses 100 mg once daily, 12 weeks): 1.15 ng·h/mL and 0.00216 µM·h | AUC ([5]; 100 mg, single oral dose 100 mg): 0.14 ng·h/mL and 0.00026 µM·h | Cmax [5, 11]: 0.94 ± 0.32 nM | Cmax ([5]; 100 mg, CSF, multiple oral doses 100 mg once daily, 12 weeks, n = 13): 0.5 ± 0.17 ng/mL | Cmax [5, 12]: 0.11 ± 0.08 nM | Cmax ([5]; 100 mg, CSF, single oral dose 100 mg, n = 9): 0.06 ± 0.04 ng/mL | Tmax [5, 11]: 3 h | Tmax [5, 12]: 2 h | AUC ([5]; 200 mg, single oral dose 200 mg): 0.24 ng·h/mL and 0.00044 µM·h | Cmax [5, 13]: 0.25 ± 0.09 nM | Cmax ([5]; 200 mg, CSF, single oral dose 200 mg, n = 9): 0.13 ± 0.06 ng/mL | Tmax [5, 13]: 4 h | Alzheimer's Disease Assessment Scale–Cognitive subscale (ADAS‐Cog) [6]: −0.66 (−4.67, 3.33) | Clinician Assessment of Fluctuation (CAF) [6]: 1 (−2,3) | Irritability and Apathy Scale (IAS)‐_Participant_APATHY [6]: 0 (−3, 4) | Irritability and Apathy Scale (IAS)‐_Participant_IRRITABILITY [6]: 0 (−2, 3) | Irritability and Apathy Scale (IAS)‐_Partner_APATHY [6]: −1 (−4, 2) | Irritability and Apathy Scale (IAS)‐_Partner_IRRITABILITY [6]: 1 (−1, 4) | Montreal Cognitive Assessment (MoCA) [6]: 0 (−1, 2) | Neuropsychiatric Inventory (NPI) frequency x severity [6]: 0 (−8, 9) | Neuropsychiatric Inventory (NPI)_Caregiver Distress [6]: 2 (−1, 6) | Problem Behaviours Assessment (PBA) [6]: 1 (−14, 10) | Timed Up and Go [6]: 0 (−3, 2) | Unified Parkinson's Disease Rating Scale (Activities of Daily Living)‐Part II [6]: −1 (−3, 2) | Unified Parkinson's Disease Rating Scale (Motor)‐Part III [6]: 0 (−4, 4) | Unified Parkinson's Disease Rating Scale (SUM Part II+III) [6]: −1 (−6, 5) | Unified Parkinson's Disease Rating Scale (UPDRS‐Cognition)‐Part I [6]: 0 (−2, 1) | Unified Parkinson's Disease Rating Scale (total Part I+III) [6]: −2 (−7, 6) | Oligomeric alpha‐synuclein (alpha‐synuclein oligomer): no differences | IC50 (Abl/SRC): 1.2 nM | CSF DOPAC level ([7]; CSF, Figure 2E): no statistically significant difference | CSF HVA level ([7]; CSF, Figure 2F): no statistically significant difference | Plasma DOPAC level ([7]; plasma, Figure 2G): significantly reduced | Plasma HVA level ([7]; plasma, Figure 2H): significantly reduced | Tmax in previous studies ([8]; between 0 and 24 hours): around 6 hours | AUC0‐24 [8, 14]: 2190 ± 661 ng/h/mL | Tmax [8, 14]: 3.50 (2.00–6.00) hrs | CSF p‐Src (Src; CSF, Figure 2D): could not demonstrate differences | Plasma active Src phosphorylated at Tyr416 (Src; plasma, Figure 2C): significantly reduced
